The subject of test [1] is Erk1/2. As to the kind of experiment: Erk1/2 phosphorylation in 293T cells, Western blot. The test is classed as cell-based. The conditions noted are these: not serum starved. The gist of the method:
(§1)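 293T cells (1×10^6) transfected 24 h after plating with Flag-tagged wild-type or mutant Brk using polyethylenimine. Lysed 48 h post-transfection in RIPA buffer (pH 7.5) with protease and phosphatase inhibitors, then SDS-PAGE and PVDF blotting.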
A general note: In western blotting, separated proteins are transferred to a membrane and probed.

The next test relates to MCF-10a cells. Description: Growth of stable MCF-10a cells. The conditions noted are these: MCF-10a stable cells; compared to Brk WT. Type of test: cell-based.
The test system of test [2] is Erk1/2. The test is classed as cell-based. The conditions noted are these: 293T cells, serum starved, 10 ng/mL EGF for 2.5 min. The gist of the method:
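293T cells were PEI-transfected with Flag-Brk (wild-type or mutant) and serum-starved overnight. They were then stimulated with 10 ng/mL EGF for 2.5 min, lysed in RIPA buffer with inhibitors, and resolved by SDS-PAGE on PVDF. Blots were probed for phospho-Erk1/2 (Thr202/Tyr204), total Erk1/2 and Flag.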

A further test concerns ErbB2. Description: ErbB2 interaction, co-immunoprecipitation. The test is classed as binding. The conditions noted are these: 293T cells cotransfected with ErbB2 and Brk; ErbB2 immunoprecipitated. The procedure, abridged:
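Flag-tagged wild-type or mutant Brk and full-length ErbB2 were co-transfected into 293T cells with polyethylenimine (8 μL per μg DNA in 150 mM NaCl), 24 h after plating. Cells were lysed at 48 h in RIPA buffer with protease/phosphatase inhibitors. Lysate (1 mg/mL) was precleared on protein G agarose, then taken with 1 μg anti-ErbB2 (1 h, 4 °C) and protein G (4 h, 4 °C). After washing, blots were probed with anti-ErbB2 and anti-Flag.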

The test system of another test is β-catenin. Description: β-catenin phosphorylation and binding, immunoprecipitation from 293T cells. The test is classed as cell-based. The conditions noted are these: 293T cells coexpressing β-catenin; for binding to β-catenin (in words): Flag antibody; for phosphorylation of β-catenin (in words): anti-phosphotyrosine; for binding and phosphorylation of β-catenin (in words): compared to wild-type Brk. The gist of the method:
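Flag-tagged β-catenin was coexpressed with Flag-Brk (wild-type or mutant) in 293T cells by PEI transfection, and lysates were made 48 h later in RIPA buffer. Lysate (1 mg/mL) was precleared on protein G agarose (1 h, 4 °C), incubated with 1 µg anti-β-catenin (1 h, 4 °C), then captured on protein G for 4 h at 4 °C. After three RIPA washes, SDS elution and blotting, membranes were probed with anti-phosphotyrosine and anti-β-catenin, then reprobed with anti-Flag for Brk association.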

For another test, the system named is p130Cas. As to the kind of experiment: Cas phosphorylation in 293T cells, Western blot. The test is classed as cell-based. The conditions noted are these: 293T cells cotransfected with Brk and Cas. The gist of the method: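 293T cells were cotransfected with V5-His-tagged p130Cas and Flag-tagged wild-type or mutant Brk using polyethylenimine, then harvested 48 h later in RIPA buffer with inhibitors. Lysates were analysed by SDS-PAGE and PVDF Western blotting. Probes were anti-phospho-p130Cas (Tyr249), anti-p130Cas and anti-Flag.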

The next test relates to Akt and Erk1/2. Description: Akt and Erk1/2 activation in SkBr3 cells. Type of test: cell-based. The settings on record: SkBr3 breast cancer cells.
In another test the test system is SkBr3 cells. Description: Growth of stable SkBr3 cells. Type of test: cell-based.
A further test relates to Akt. Description: Akt phosphorylation in 293T cells, Western blot. The test is classed as cell-based. The conditions noted are these: phospho-Akt (Ser473). The gist of the method: as §1
Another test concerns STAT3. Description: STAT3 phosphorylation in 293T cells, Western blot. The settings on record: compared to control cells or wild-type Brk. The test is classed as cell-based. The procedure, abridged: as §1
Test [3] has as its system NIH-3T3 cells. Description: Anchored growth of stable NIH-3T3 cells. The conditions noted are these: NIH-3T3 stable cells, 20 000 cells plated in duplicate; hemocytometer. Type of test: cell-based. The gist of the method:
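NIH-3T3 lines stably expressing wild-type or mutant Brk were made by MSCV-PIG retroviral infection with 8 µg/mL Polybrene. Selection used puromycin (2 µg/mL) from 48 h postinfection, and lines with equivalent GFP expression were used. Cells (20 000) were plated in duplicate in 12-well plates. At each time point over several days they were trypsinized and counted by hemocytometer. Representative of three experiments; standard deviations shown.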

Test [4] has as its system NIH-3T3 cells. As to the kind of experiment: Nonanchored growth of stable NIH-3T3 cells. The test is classed as cell-based. The conditions noted are these: NIH-3T3 stable cells, low attachment plates, day 6, triplicate. The procedure, abridged:
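NIH-3T3 lines stably expressing Brk were made by retrovirus with puromycin selection and matched for GFP expression. Cells (20 000) were seeded in triplicate in 24-well low-attachment plates. On day 6 they were centrifuged, resuspended in trypsin and counted by hemocytometer. Representative of two experiments; standard deviations shown.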

With “L16F: Brk mutant, SH3 domain, identified in clear cell renal cell carcinoma”, the “Erk1/2 phosphorylation (in words)” value in the test with Erk1/2 [1] is recorded as “increased phosphorylation of Erk1/2 compared to wild-type Brk”. Also, the “proliferation (in words)” value in the test with MCF-10a cells is given as “reduced proliferation relative to wild-type Brk”. In addition, the “Erk1/2 phosphorylation after EGF stimulation (in words)” value in the test with Erk1/2 [2] was “no appreciable difference between wild-type and L16F Brk following stimulation with EGF”. Further, the “interaction with ErbB2 (in words)” value in the test on ErbB2 was “increased interaction with ErbB2 compared to wild-type Brk”. In the test on β-catenin, the “binding to β-catenin (in words)” value is on record as “decreased interaction with the protein” and the “phosphorylation of β-catenin (in words)” value is reported as “not able to phosphorylate β-catenin”. Moreover, in the test with p130Cas, the “expression of Brk upon coexpression with Cas (in words)” value is listed as “decreased expression” and the “phosphorylation of Cas (in words)” value is reported as “decreased phosphorylation of Cas”.

For the substance “L343F: Brk mutant, kinase domain, identified in cutaneous squamous cell carcinoma”, in the test with Akt and Erk1/2, the “activation of Akt and Erk1/2 (in words)” value was “increased activation of both Akt and Erk1/2”. The “binding and phosphorylation of β-catenin (in words)” value with β-catenin was “greater binding and phosphorylation of β-catenin as compared to wild-type Brk”. In addition, the “anchored or nonanchored cell growth (in words)” value with SkBr3 cells is listed as “no increase in anchored or nonanchored cell growth”. Moreover, the “phosphorylation of Cas (in words)” value in the test with p130Cas was “greater phosphorylation of Cas compared to wild-type Brk”.

Regarding “N317S: Brk mutant, kinase domain, identified in ovarian carcinoma”, the “Akt phosphorylation (in words)” value in the test with Akt is “still phosphorylated”. The “Erk1/2 phosphorylation (in words)” value with Erk1/2 [1] is “still phosphorylated”. In addition, in the test with β-catenin, the “binding to β-catenin (in words)” value is “bound normally to β-catenin” and the “phosphorylation of β-catenin (in words)” value is given as “unable to phosphorylate the protein”. Also, the “phosphorylation of STAT3 (in words)” value in the test with STAT3 is “decrease in phosphorylation of STAT3”.

For “P450L: Brk mutant, C-terminal tail adjacent to the inhibitory tyrosine, identified in pancreatic cancer”, in the test on NIH-3T3 cells [3], the “anchored cell growth (in words)” value was “did not survive past Day 6”.

With “R131L: Brk mutant, SH2 domain, found in gastric cancer”, in the test on β-catenin, the “binding and phosphorylation of β-catenin (in words)” value was “greater binding and phosphorylation of β-catenin as compared to wild-type Brk”. Besides, the “phosphorylation of Cas (in words)” value in the test with p130Cas is on record as “greater phosphorylation of Cas compared to wild-type Brk”.

Turning to “V253M: Brk mutant, kinase domain, identified in head and neck squamous cell carcinoma”, the “phosphorylation of STAT3 (in words)” value with STAT3 is reported as “decrease in phosphorylation of STAT3”.

On to “WT: Flag-tagged wild-type full length Brk (PTK6)”, for which the “nonanchored cell growth (in words)” value in the test with NIH-3T3 cells [4] is “increase in nonanchored growth”. Moreover, the “anchored cell growth (in words)” value in the test with NIH-3T3 cells [3] was “increased cell growth compared to empty vector cells”.
